Experiments:
[1] = target: T1, Serine/threonine-protein kinase Nek9 (Homo sapiens) (UniProt Q8TD19); assay: Inhibition of NEK9 in human HeLa cells lysate at 10 uM pre incubated for 15 mins followed by ADP acyl phosphate probe addition and measured after 10 mins by LC-MS/MS analysis relative to control; assay type: subcellular; conditions: time 25.0 min
T1 sequence (whole entry): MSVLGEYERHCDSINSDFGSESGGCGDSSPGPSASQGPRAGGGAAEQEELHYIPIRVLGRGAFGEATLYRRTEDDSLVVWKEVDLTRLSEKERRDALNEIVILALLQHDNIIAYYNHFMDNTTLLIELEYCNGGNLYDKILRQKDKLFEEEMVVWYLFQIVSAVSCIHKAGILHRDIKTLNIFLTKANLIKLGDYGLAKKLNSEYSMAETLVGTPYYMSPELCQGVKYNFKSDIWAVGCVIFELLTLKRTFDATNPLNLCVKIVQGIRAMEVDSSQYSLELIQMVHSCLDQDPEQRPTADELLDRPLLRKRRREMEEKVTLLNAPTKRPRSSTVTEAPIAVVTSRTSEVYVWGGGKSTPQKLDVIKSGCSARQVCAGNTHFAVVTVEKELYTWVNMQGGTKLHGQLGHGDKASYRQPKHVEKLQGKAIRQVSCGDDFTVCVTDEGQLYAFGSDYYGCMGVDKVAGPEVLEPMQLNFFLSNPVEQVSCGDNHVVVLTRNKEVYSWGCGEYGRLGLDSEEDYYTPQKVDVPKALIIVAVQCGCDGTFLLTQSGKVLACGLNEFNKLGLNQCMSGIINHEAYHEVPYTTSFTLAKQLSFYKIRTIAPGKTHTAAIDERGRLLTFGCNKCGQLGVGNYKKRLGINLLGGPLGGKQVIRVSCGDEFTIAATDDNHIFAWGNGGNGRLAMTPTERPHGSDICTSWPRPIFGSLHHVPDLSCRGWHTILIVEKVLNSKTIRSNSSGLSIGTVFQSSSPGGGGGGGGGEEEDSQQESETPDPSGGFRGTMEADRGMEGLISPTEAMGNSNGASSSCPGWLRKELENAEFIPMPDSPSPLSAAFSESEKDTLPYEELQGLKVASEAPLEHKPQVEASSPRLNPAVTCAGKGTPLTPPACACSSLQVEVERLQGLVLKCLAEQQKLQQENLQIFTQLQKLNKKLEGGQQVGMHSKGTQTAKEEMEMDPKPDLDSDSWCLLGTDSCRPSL

[2] = Plasma concentration in C57Bl/6 mouse at 50 mg/kg, ip administered for 4 day and measured 8 hr post last dose by LC-MS/MS analysis; assay type: ADME, organism-based
[3] = target: Tyrosine-protein kinase Lyn (Homo sapiens, UniProt P07948); assay: Inhibition of LYN in human HeLa cells lysate at 2 uM pre incubated for 15 mins followed by ATP acyl phosphate probe addition and measured after 10 mins by LC-MS/MS analysis relative to control; assay type: subcellular; conditions: time 25.0 min
[4] = target: T2, Dual specificity mitogen-activated protein kinase kinase 3 (Homo sapiens) (UniProt P46734); assay: Inhibition of MAP2K3 in human HeLa cells lysate at 10 uM pre incubated for 15 mins followed by ADP acyl phosphate probe addition and measured after 10 mins by LC-MS/MS analysis relative to control; assay type: subcellular; conditions: time 25.0 min
T2 sequence (whole entry): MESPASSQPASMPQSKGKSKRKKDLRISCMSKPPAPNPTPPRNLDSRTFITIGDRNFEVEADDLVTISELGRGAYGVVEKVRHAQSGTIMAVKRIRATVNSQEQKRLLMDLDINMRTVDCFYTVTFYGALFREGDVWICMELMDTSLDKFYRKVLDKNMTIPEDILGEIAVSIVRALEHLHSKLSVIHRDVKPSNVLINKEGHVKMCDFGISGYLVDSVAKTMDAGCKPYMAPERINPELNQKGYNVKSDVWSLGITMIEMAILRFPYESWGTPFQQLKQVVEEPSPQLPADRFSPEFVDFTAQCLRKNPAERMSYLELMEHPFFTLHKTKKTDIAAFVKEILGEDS

[5] = target: Interleukin-1 receptor-associated kinase 4 (Homo sapiens, UniProt Q9NWZ3); assay: Inhibition of IRAK4 in human HeLa cells lysate pre incubated for 15 mins followed by ATP acyl phosphate probe addition and measured after 10 mins by LC-MS/MS analysis; assay type: subcellular
[6] = target: Serine-protein kinase ATM (Homo sapiens, UniProt Q13315); assay: Inhibition of ATM in human HeLa cells lysate at 2 uM pre incubated for 15 mins followed by ADP acyl phosphate probe addition and measured after 10 mins by LC-MS/MS analysis relative to control; assay type: subcellular; conditions: time 25.0 min
Method in brief: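 KiNativ-type profiling in HeLa lysate (5 mg/mL total protein). Lysate preincubated 15 min with inhibitor at 50, 10, 2, 0.8 or 0 μM, then ATP or ADP acylphosphate probe added (5 μM final) for 10 min. Reaction stopped with urea and analysed by targeted MS, using up to four fragment ions per kinase peptide-probe conjugate. % inhibition calculated against untreated lysate. Duplicate reactions.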

[7] = target: Cyclin-dependent kinase 16 (Homo sapiens, UniProt Q00536); assay: Inhibition of PCTAIRE1 in human HeLa cells lysate at 2 uM pre incubated for 15 mins followed by ADP acyl phosphate probe addition and measured after 10 mins by LC-MS/MS analysis relative to control; assay type: subcellular; conditions: time 25.0 min
[8] = target: Tyrosine-protein kinase Fyn (Homo sapiens, UniProt P06241); assay: Inhibition of FYN in human HeLa cells lysate pre incubated for 15 mins followed by ADP acyl phosphate probe addition and measured after 10 mins by LC-MS/MS analysis; assay type: subcellular
[9] = Inhibition of SRPK1/2 in human HeLa cells lysate at 50 uM pre incubated for 15 mins followed by ADP acyl phosphate probe addition and measured after 10 mins by LC-MS/MS analysis relative to control; conditions: 25 min, condition cancer
[10] = Inhibition of CK1g1/g2/g3 in human HeLa cells lysate pre incubated for 15 mins followed by ADP acyl phosphate probe addition and measured after 10 mins by LC-MS/MS analysis; assay type: subcellular
[11] = target: Mitogen-activated protein kinase kinase kinase 5 (Homo sapiens, UniProt Q99683); assay: Inhibition of MAP3K5 in human HeLa cells lysate pre incubated for 15 mins followed by ATP acyl phosphate probe addition and measured after 10 mins by LC-MS/MS analysis; assay type: subcellular
[12] = Plasma concentration in Sprague-Dawley rat at 2 mg/kg, po measured after 30 mins by LC-MS/MS analysis; assay type: ADME, organism-based
[13] = target: Serine/threonine-protein kinase Sgk1 (Homo sapiens, UniProt O00141); assay: Inhibition of SGK1 in human HeLa cells lysate pre incubated for 15 mins followed by ADP acyl phosphate probe addition and measured after 10 mins by LC-MS/MS analysis; assay type: subcellular

Chain of Mitogen-activated protein kinase kinase kinase 5 (Q99683 whole entry): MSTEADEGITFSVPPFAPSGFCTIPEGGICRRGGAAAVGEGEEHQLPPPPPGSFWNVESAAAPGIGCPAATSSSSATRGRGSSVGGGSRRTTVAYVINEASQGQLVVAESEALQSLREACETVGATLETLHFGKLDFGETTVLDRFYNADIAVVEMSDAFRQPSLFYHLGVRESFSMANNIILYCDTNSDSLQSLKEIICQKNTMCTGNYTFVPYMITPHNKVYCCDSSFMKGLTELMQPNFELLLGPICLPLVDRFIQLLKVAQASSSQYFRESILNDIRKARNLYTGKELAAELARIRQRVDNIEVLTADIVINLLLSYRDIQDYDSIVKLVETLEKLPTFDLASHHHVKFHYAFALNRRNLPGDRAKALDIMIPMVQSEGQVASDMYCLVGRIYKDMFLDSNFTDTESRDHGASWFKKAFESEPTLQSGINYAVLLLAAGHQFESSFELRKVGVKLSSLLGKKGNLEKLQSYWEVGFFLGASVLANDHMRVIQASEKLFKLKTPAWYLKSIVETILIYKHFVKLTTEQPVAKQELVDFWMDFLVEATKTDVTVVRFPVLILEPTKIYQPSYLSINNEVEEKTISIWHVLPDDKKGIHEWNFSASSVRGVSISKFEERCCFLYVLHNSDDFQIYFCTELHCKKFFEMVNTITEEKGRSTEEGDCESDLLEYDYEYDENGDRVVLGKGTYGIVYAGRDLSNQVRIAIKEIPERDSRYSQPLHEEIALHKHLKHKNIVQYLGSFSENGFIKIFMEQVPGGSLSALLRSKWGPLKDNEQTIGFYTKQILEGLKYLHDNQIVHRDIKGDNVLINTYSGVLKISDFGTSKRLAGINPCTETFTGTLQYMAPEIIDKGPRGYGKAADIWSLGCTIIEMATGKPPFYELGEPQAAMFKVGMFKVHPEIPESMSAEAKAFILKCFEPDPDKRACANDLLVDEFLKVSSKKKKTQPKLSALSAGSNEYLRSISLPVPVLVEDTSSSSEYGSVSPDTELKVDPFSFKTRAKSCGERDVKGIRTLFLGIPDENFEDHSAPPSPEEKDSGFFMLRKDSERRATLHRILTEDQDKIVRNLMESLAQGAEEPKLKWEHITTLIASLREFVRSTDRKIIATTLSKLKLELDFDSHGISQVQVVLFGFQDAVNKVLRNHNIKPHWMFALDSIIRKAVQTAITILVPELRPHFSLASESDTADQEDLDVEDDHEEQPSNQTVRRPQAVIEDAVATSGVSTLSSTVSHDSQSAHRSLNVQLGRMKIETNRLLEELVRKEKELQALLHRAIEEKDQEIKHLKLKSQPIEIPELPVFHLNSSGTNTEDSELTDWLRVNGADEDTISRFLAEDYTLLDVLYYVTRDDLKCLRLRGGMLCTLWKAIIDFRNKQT
Chain of Serine-protein kinase ATM (Q13315 whole entry, the tested form may be a part): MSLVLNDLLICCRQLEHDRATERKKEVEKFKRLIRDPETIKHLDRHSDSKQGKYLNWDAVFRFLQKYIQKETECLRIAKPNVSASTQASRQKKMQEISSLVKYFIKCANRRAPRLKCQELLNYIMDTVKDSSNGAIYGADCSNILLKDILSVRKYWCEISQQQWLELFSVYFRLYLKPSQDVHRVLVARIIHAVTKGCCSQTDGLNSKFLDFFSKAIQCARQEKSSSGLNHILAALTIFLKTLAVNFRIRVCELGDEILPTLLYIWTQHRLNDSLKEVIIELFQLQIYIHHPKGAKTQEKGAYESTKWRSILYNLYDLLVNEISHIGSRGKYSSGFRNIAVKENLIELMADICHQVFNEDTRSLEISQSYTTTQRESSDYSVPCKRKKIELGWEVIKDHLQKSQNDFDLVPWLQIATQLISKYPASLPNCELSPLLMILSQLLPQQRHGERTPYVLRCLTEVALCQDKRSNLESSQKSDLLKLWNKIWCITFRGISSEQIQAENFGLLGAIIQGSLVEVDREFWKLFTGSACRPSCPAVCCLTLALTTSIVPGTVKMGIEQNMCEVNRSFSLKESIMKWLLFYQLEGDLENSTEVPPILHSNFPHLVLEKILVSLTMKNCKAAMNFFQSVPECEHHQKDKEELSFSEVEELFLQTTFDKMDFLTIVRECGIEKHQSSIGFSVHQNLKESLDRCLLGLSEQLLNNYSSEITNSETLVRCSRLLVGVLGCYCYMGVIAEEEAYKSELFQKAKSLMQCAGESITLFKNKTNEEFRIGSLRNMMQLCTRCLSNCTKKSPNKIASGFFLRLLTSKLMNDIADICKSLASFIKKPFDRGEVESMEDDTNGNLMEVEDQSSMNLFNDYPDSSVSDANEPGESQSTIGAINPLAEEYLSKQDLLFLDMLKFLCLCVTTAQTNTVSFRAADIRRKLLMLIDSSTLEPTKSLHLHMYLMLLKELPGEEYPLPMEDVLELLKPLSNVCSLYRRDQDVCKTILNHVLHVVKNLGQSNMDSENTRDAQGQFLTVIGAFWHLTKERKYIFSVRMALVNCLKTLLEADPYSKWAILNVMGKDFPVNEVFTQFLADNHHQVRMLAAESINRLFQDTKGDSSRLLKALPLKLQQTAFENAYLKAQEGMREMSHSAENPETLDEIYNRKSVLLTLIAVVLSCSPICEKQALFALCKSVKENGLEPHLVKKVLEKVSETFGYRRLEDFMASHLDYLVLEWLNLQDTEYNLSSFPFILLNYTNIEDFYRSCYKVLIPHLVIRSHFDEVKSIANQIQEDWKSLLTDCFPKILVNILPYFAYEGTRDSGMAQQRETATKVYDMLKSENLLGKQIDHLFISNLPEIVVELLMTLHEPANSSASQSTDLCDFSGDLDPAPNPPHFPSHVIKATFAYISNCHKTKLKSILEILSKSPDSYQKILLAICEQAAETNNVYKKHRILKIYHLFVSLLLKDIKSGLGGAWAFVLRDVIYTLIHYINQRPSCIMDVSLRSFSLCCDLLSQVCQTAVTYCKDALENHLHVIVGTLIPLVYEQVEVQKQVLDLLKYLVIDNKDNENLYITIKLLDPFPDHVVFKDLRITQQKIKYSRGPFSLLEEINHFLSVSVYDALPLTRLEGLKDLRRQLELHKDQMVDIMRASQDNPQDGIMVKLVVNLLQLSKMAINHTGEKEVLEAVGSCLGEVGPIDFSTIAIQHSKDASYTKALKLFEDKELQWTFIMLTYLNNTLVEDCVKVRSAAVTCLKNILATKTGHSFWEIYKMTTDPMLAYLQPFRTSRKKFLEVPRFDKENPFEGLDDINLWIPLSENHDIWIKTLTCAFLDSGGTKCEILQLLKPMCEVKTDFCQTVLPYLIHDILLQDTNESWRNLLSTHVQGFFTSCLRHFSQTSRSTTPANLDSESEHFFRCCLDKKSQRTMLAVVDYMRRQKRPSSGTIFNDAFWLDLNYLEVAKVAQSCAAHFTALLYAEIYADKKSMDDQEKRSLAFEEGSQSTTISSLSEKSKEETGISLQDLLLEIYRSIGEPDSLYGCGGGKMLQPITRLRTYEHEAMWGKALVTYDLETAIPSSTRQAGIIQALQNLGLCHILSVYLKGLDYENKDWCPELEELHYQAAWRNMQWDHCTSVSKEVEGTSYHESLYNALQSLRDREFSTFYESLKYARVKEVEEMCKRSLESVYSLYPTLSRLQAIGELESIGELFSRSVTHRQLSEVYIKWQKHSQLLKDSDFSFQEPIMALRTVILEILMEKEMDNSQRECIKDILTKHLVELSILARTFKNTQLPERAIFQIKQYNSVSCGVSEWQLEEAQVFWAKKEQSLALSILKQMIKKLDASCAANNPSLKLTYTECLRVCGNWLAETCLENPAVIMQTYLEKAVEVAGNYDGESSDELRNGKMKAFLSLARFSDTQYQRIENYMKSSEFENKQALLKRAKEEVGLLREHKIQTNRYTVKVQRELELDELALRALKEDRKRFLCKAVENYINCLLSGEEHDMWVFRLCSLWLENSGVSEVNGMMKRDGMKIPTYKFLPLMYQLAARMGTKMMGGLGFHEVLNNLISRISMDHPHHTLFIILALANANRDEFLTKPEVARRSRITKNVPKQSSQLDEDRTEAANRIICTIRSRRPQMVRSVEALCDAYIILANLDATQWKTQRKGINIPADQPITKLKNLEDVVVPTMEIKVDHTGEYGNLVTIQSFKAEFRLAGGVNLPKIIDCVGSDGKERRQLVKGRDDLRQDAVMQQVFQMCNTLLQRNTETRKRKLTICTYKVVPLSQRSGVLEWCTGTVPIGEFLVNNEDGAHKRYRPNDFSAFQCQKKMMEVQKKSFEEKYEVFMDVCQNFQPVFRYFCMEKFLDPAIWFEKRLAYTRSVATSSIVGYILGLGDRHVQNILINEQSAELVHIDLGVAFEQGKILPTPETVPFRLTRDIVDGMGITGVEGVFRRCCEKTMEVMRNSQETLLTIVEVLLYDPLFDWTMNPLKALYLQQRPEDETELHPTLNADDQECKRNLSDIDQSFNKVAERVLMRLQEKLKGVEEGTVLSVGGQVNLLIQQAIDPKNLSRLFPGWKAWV
Chain of Interleukin-1 receptor-associated kinase 4 (Q9NWZ3 whole entry): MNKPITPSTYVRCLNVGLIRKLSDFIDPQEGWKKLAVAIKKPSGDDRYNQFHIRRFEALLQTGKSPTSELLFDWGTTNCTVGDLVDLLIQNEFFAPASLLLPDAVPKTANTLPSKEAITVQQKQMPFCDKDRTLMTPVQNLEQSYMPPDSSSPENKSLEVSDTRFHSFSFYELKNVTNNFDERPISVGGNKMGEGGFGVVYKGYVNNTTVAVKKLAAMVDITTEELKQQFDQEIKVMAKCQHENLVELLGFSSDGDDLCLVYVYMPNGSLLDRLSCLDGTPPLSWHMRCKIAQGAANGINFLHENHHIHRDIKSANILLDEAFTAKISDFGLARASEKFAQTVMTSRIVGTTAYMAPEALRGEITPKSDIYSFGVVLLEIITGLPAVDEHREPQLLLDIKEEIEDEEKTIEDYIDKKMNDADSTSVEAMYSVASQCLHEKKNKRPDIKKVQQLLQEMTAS

## CCOc1cc(N2CCC(O)CC2)ccc1Nc1ncc2c(n1)N(C)c1ccccc1C(=O)N2C
[1]
  inhibition: 4.3%
[2]
  concentration at 96 h: 9 µM
[3]
  inhibition: -6.3%
[4]
  inhibition: -9.7%
[5]
  IC50: > 50 µM
[6]
  inhibition: 2.3%
[7]
  inhibition: 17.5%
[8]
  IC50: > 50 µM
[9]
  inhibition at 50 µM: -53.5%
[10]
  IC50: > 50 µM
[11]
  IC50: > 50 µM
[12]
  concentration at 0.5 h: ~0.5 µM
[13]
  IC50: > 50 µM

Reference: ChEMBL document CHEMBL5661979, “Pharmacological inhibition of BMK1 suppresses tumor growth through promyelocytic leukemia protein” (Cancer Cell, 2010)
